This is a sample that favours compounds with a hit; in the whole collection about 2.2% have one here.
F508del corr: F508del CFTR correction, initial screen, CFBE line, single point | 350,000 tested, 0.36% active | activity (quench increase), % at 7.58 µM | CFBE cells, YFP halide quenching; stimulated with forskolin plus potentiator P3; % fluorescence drop versus neutral controls;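 active = mean added fluorescence quench of at least 8% versus neutral control, with both replicates also reaching 8%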;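 note: cells transiently co-express mutant CFTR-F508del with the halide-sensitive YFP; corrector assay measuring rescue of mutant channel to the surface after 24 h compound exposure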
FGF22 binding: binders of human FGF22 protein, primary screen, FGF22 synaptogenesis inhibitor project, biophysical, thermal shift, single point. recombinant FGF22 thermal shift, SYPRO orange fluorescence; percent of sucrose octasulfate shift, DMSO zero. AID 651658, 2012. 340,000 tested, 1.5% active. activity (Tm shift, normalised), % at 9.99 µM. Fibroblast growth factor 22 (Homo sapiens), Q9HCT0;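 active = mean Tm shift, scaled 0 neutral to 100 positive control, at about 1.3% or above, every replicate too, limit read from the data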
Target sequence (Q9HCT0 whole entry, looked up): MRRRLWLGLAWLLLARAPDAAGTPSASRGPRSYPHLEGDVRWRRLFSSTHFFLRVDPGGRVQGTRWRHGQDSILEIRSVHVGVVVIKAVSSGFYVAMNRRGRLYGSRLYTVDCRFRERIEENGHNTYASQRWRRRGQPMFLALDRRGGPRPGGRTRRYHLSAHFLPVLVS
S100A4 MyoIIA: inhibitors of S100A4-myosin IIA peptide binding, primary screen, biochemical, fluorescence polarization, TAMRA-MyoIIA peptide; Protein S100-A4 (Homo sapiens), P26447; inhibition, % at 10.7 µM; 360,000 tested, 0.14% active;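 active = mean inhibition of at least 70% across replicates, with every replicate also reaching that level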
Target sequence (P26447 whole entry, looked up): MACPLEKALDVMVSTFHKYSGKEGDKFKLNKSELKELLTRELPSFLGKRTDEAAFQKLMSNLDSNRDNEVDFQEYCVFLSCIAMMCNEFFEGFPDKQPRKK
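Assay system: human S100A4 monomer with TAMRA-labelled myosin IIA peptide / Buffer or medium: Calcium-containing HEPES buffer, pH 7.2 / Reagent: TAMRA-labelled myosin IIA heavy-chain peptide probe, 5 nM / Compound: one dose per compound / Timing: polarization read 5 min after assay mix addition, stable 5–60 min / Benchmarks: neutral control DMSO, positive control TFP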
dFosB act-1: activators of delta FosB homodimer, primary screen, biochemical, fluorescence polarization, TAMRA-CDK5 oligo, single point; Protein FosB (Mus musculus), P13346; purified delta FosB; percent of positive-control signal above neutral wells; activation, % at 25 µM; 340,000 tested, 0.99% active; AID 493131, 2011;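 active = mean activation above about 17%, with every replicate also reaching it, limit read from the data, passing the limit was not always enough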
Target sequence (P13346 whole entry, looked up): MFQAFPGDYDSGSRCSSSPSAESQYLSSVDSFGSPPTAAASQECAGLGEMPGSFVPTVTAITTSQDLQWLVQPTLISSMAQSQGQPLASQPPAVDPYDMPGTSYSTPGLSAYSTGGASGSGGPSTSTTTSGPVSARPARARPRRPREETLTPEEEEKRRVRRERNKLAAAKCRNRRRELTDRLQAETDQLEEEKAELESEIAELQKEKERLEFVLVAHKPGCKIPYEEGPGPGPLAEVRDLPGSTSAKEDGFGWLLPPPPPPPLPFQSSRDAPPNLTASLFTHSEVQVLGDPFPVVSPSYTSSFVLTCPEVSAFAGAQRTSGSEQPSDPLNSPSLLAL
dFosB act-2: activators of mouse delta FosB DNA binding, confirmation, biochemical, fluorescence polarization, TAMRA-CDK5 oligo, cherry-picked samples; purified delta FosB; normalised: neutral wells 0, positive control 100; shares compounds with dFosB act-1; AID 588690, 2011; 2,400 tested, under 10 active; activation, % at 24.9 µM;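 active = highest replicate activation at or above 34% and every replicate reaching that threshold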;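 note: higher polarization means more probe DNA bound by delta FosB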
Large screens that a line does not name were inactive (follow-up assays come after a bar, where shown).

Cc1ccc(C(Sc2ccccc2)C(Cn2cncn2)C(=O)c2ccccc2)cc1 (configuration not stated)	dFosB act-1 24 (no result: F508del corr, FGF22 binding, S100A4 MyoIIA) | dFosB act-2 inactive
Cc1ccc(/C=N\NC(=O)c2cc(OCC(F)(F)F)ccc2OCC(F)(F)F)cc1	none (no result: F508del corr, FGF22 binding, S100A4 MyoIIA)
Cc1cc(C)cc(C(=O)N2CC(=O)Nc3ccccc32)c1	none (no result: F508del corr, FGF22 binding, S100A4 MyoIIA)
N#CC1=C(N)N2C(=C(C#N)C1c1cccc(Br)c1)Nc1ccccc12 (configuration not stated)	FGF22 binding 43, dFosB act-1 27 | dFosB act-2 inactive
CCCCn1c(N)c(N(CCC(C)C)C(=O)C2CC(=O)N(c3cccc(SC)c3)C2)c(=O)[nH]c1=O (configuration not stated)	dFosB act-1 40 | dFosB act-2 inactive
C#CCOCCOCCOCCNc1nc(N2CCN(C(=O)[C@H](CCCN=C(N)N)n3cc(C(N)[C@H](C)CC)nn3)CC2)nc(N2CCN(C(=O)[C@H](CCCN=C(N)N)n3cc(C(N)[C@@H](C)CC)nn3)CC2)n1 (some centres not stated)	dFosB act-1 22 (no result: F508del corr, FGF22 binding, S100A4 MyoIIA) | dFosB act-2 inactive
CCOC(=O)Nc1ccc2c(c1)N(C(=O)CN)c1ccccc1CC2	dFosB act-1 30 | dFosB act-2 inactive
CO[C@H]1CC[C@H]2CCN(C)C(=O)[C@@H](C)[C@H](OC)CN(C)C(=O)c3cccc(C#N)c3OC[C@@H]1O2	none (no result: dFosB act-1)
C#CCOCCOCCOCCNc1nc(N2CCN(C(=O)[C@H]([C@@H](C)CC)n3cc([C@@H](N)CC(C)C)nn3)CC2)nc(N2CCN(C(=O)[C@H]([C@@H](C)CC)n3cc([C@@H](N)CC(C)C)nn3)CC2)n1	dFosB act-1 31 | dFosB act-2 inactive
CCOc1cccc(-c2cc(C(=O)N/N=C/c3ccc(OC)c(CN4CCOCC4)c3)c3ccccc3n2)c1	dFosB act-1 39 (no result: F508del corr, FGF22 binding, S100A4 MyoIIA) | dFosB act-2 inactive
O=C(CCN1CCOCC1)NNC(=S)NC(=O)c1ccc(Br)cc1	none
CCOC(=O)N1CCN(C2=Nc3cccc4cccc2c34)CC1	dFosB act-1 22 (no result: F508del corr, FGF22 binding, S100A4 MyoIIA) | dFosB act-2 inactive
COCCN(C(=O)COC(=O)/C=C/c1ccc(SC)cc1)c1c(N)n(Cc2ccccc2)c(=O)[nH]c1=O	dFosB act-1 21 | dFosB act-2 inactive
CCn1c2ccccc2c2cc([N+](=O)[O-])ccc21	none
Cc1ccccc1S(=O)(=O)N(C)C[C@H]1OCc2cnnn2CCCC(=O)N([C@@H](C)CO)C[C@H]1C	none (no result: dFosB act-1)
O=C(Nc1nc(-c2ccccc2)cs1)c1ccc2c(=O)n3c(nc2c1)CCCCC3	dFosB act-1 18 | dFosB act-2 inactive
CCOC(=O)c1c(NC(=O)COC(=O)Cn2c(C)nc3ccccc32)sc2c1CCCC2	dFosB act-1 39 (no result: F508del corr, FGF22 binding, S100A4 MyoIIA) | dFosB act-2 inactive
C[C@H]1CN([C@@H](C)CO)S(=O)(=O)c2ccc(C#CC3CC3)cc2O[C@H]1CN(C)S(C)(=O)=O	none (no result: dFosB act-1)
CCN(C(=O)COC(=O)/C=C/c1ccc(OC)c(OC)c1)c1c(N)n(Cc2ccccc2)c(=O)[nH]c1=O	dFosB act-1 20 | dFosB act-2 inactive
O=C(N[C@H]1CC[C@@H](CCNS(=O)(=O)c2ccc(F)cc2)O[C@@H]1CO)c1cccnc1	none (no result: dFosB act-1)
COc1ccc(/C=N/NC(=O)c2ccncc2)cc1CN1CCOCC1	none
CC(=O)c1cc2c(=O)c3ccccc3oc2nc1C	none (no result: F508del corr, FGF22 binding, S100A4 MyoIIA)
Cc1cccc(NC(=O)CNC(=O)COc2ccc(C(=O)c3ccc(F)cc3)cc2)c1C	none (no result: F508del corr, FGF22 binding, S100A4 MyoIIA)
COc1cc(NC(=O)c2ccco2)c(C(=O)OCC(=O)c2c[nH]c3ccccc23)cc1OC	dFosB act-1 39 (no result: F508del corr, FGF22 binding, S100A4 MyoIIA) | dFosB act-2 inactive
O=C(c1ccc(F)cc1)N1CCN(c2ccccn2)CC1	none
COc1ccc(-c2cc(C(=O)Nc3cc(S(=O)(=O)N4CCOCC4)ccc3N3CCOCC3)c3ccccc3n2)cc1	dFosB act-1 34 | dFosB act-2 inactive
COc1cccc(S(=O)(=O)N[C@@H]2CC[C@H](CCn3cc(-c4ccccn4)nn3)O[C@@H]2CO)c1	none (no result: dFosB act-1)
Cc1nn(C)c(C)c1CCC(=O)O	none
C[C@@H]1CCCCO[C@@H](CN(C)C(=O)Nc2ccccc2)[C@H](C)CN([C@H](C)CO)C(=O)c2cc(NS(=O)(=O)c3ccc(F)cc3)ccc2O1	none (no result: S100A4 MyoIIA, dFosB act-1)
CCCC(=O)NC(c1ccc(Cl)cc1Cl)c1ccc2cccnc2c1O (configuration not stated)	none
O=C(c1cnccn1)N1CC(=O)N2[C@@H](CO)[C@H](c3ccc(-c4ccc(F)cc4)cc3)[C@@H]2C1	none (no result: FGF22 binding, dFosB act-1)
COc1ccc(C(NC(C)=O)c2ccc3cccnc3c2O)c(OC)c1 (configuration not stated)	none (no result: F508del corr, FGF22 binding, S100A4 MyoIIA)
COc1ccccc1CC(=O)N1CCN(c2ccccc2)CC1	none
O=C(Nc1nc(-c2nc3ccccc3s2)cs1)c1ccco1	dFosB act-1 78 | dFosB act-2 inactive
CC(C)NC(=O)N1C[C@@H]2[C@H](c3ccccc31)[C@H](CO)N2Cc1ccccn1	none (no result: FGF22 binding, S100A4 MyoIIA, dFosB act-1)
Cc1ccc(C(=O)N2CCN(S(=O)(=O)c3ccc(C)cc3)CC2)cc1	none
Cc1cc(C)c2nc(NCCCNC(=S)NCCCN(C)C)c(C#N)cc2c1	dFosB act-1 32 | dFosB act-2 inconclusive
CCN1C/C(=C/c2sccc2C)c2nc3ccccc3c(C(=O)O)c2C1	none
C=CCn1c(COc2ccccc2F)nnc1SCC(=O)Nc1cc(C)on1	dFosB act-1 18 | dFosB act-2 inconclusive
COc1ccccc1N1CCN(C2=Nc3cccc4cccc2c34)CC1	dFosB act-1 26 (no result: F508del corr) | dFosB act-2 inactive
CN1C(=O)c2cc(NC(=O)c3ccccc3)ccc2OC[C@@H]2O[C@H](CC(=O)NCC3CC3)CC[C@H]21	none (no result: dFosB act-1)
CCOc1ccc(/C=N/NC(=O)c2nnn(-c3nonc3N)c2-c2ccc(OCC)cc2)cc1	none
O=C(NC(C(=O)N/N=C/c1cccc2ccccc12)c1n[nH]c(=O)c2ccccc12)c1ccccc1 (configuration not stated)	dFosB act-1 28 (no result: F508del corr, FGF22 binding, S100A4 MyoIIA) | dFosB act-2 inactive
Cc1sc2nc(CN3CCCC3)nc(N3CCN(S(=O)(=O)c4cccc(F)c4)CC3)c2c1C	dFosB act-1 44 | dFosB act-2 inactive
CCCCn1c(N)c(N(CC(C)C)C(=O)C2CCN(S(=O)(=O)c3ccccc3)CC2)c(=O)[nH]c1=O	dFosB act-1 55 | dFosB act-2 inactive
O=C(O)C[C@H]1C[C@H]2c3cc(NC(=O)NC4CCCC4)ccc3O[C@H]2[C@H](CO)O1	none (no result: dFosB act-1)
Cc1ccc(NC(=O)/C(C#N)=C/c2ccc(C)s2)c(C)c1	dFosB act-1 17 (no result: F508del corr, FGF22 binding, S100A4 MyoIIA) | dFosB act-2 inactive
O=C(/C=C/c1ccc(Cl)cc1)NC(=S)Nc1ccc(NC(=O)c2ccco2)cc1	dFosB act-1 85 (no result: F508del corr, FGF22 binding, S100A4 MyoIIA) | dFosB act-2 inactive
Cc1cccc(NC(=O)c2cc(-c3cccnc3)nc3c(C)cccc23)n1	dFosB act-1 55 | dFosB act-2 inactive
CC(C)(C)S(=O)N1Cc2cc(C(=O)NCc3ccc4c(c3)OCO4)nc(-c3cccc(C#CCC4CCCC4)c3)c2[C@@H]1CCO (some centres not stated)	none (no result: dFosB act-1)
COc1ccc(NC(=S)NC(=NS(=O)(=O)c2ccc(Cl)cc2)c2ccccc2)cc1	none
COC(=O)CSC1=C(C#N)C(c2ccc(F)cc2)CC(=O)N1 (configuration not stated)	none
CC(C)(C)c1[nH]nc2c1C(c1ccncc1)C(C#N)=C(N)O2 (configuration not stated)	none (no result: F508del corr, FGF22 binding, S100A4 MyoIIA)
